# Measurements of several laboratories.
# Target: Serine/threonine-protein kinase 4 (STK4, Homo sapiens, UniProt Q13043)
# One construct used (Q13043 1-487): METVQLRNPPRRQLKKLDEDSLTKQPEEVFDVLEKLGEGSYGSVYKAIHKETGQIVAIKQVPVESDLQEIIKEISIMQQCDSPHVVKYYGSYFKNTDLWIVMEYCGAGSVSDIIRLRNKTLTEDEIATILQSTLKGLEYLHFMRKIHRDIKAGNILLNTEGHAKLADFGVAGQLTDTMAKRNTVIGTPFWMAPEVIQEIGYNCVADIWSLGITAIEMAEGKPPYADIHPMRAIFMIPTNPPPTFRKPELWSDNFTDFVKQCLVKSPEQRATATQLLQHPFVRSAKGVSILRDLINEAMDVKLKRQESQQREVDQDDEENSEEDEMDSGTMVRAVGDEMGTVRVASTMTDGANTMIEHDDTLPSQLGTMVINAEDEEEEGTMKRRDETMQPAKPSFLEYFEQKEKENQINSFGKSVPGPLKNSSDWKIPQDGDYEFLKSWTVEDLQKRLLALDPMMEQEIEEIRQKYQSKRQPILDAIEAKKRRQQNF
SMILES,effect on,mode,technique,concentration,endpoint,value
C#Cc1cc(-c2cc(Nc3nc(N[C@@H](C)c4ccc(F)cn4)ncc3Cl)n[nH]2)ccc1C=O,enzyme activity,inhibitor,,0.2 µM,inhibition,54.5%
Cc1cc(O)c(-c2ccc([C@@H](C)CN(C)C)cc2)c2c1[nH]c(=O)c1sccc12,enzyme activity,inhibitor,,0.1 µM,inhibition,-0.517%
CN1CCN(C(=O)c2ccc(NC(=O)Nc3ccc(N(C)c4ccnc(Nc5ccc(CS(C)(=O)=O)cc5)n4)cc3)cc2)CC1,binding,,competition with immobilised ligand,1 µM,remaining binding,96%
C1=C/COCc2cc(ccc2OCCN2CCCC2)Nc2nccc(n2)-c2cccc(c2)COC/1,cell-free assay,,,0.1 µM,remaining signal,100%
COc1ccc2[nH]c3c4[nH]c5ccc(OC)cc5c4c4c(c3c2c1)C(=O)NC4=O,binding,,competition with immobilised ligand,1 µM,remaining binding,100%
C=CC(=O)N1CCC([C@@H]2CCNc3c(C(N)=O)c(-c4ccc(Oc5ccccc5)cc4)nn32)CC1,enzyme activity,inhibitor,,1 µM,inhibition,0%
CCCCC(=O)Nc1ccc(-c2ccc3ncn(CCC)c(=O)c3c2)cn1,binding,,competition with immobilised ligand,0.5 µM,remaining binding,95%
CO[C@@H]1[C@H](N(C)C(=O)c2ccccc2)C[C@H]2O[C@]1(C)n1c3ccccc3c3c4c(c5c6ccccc6n2c5c31)C(=O)NC4,enzyme activity,inhibitor,,1 µM,inhibition,78%
COc1ccc2oc(-c3ccc4nc(N)oc4c3)c/c(=N\c3ccccc3NC(=O)CCN)c2c1,binding,,,1 µM,remaining binding,111%
